MIC data for 7 molecules are collected here from ChEMBL document CHEMBL1121523, “Aminoglycoside antibiotics. 3. Epimino derivatives of neamine, ribostamycin, and kanamycin B” (1980).

Converted amounts (≈) assume the structure as drawn. Some results are limits rather than exact numbers.

Common to all, as to assay type: functional
Experiment [1] concerns Escherichia coli. Description: Minimum inhibitory concentration was measured against Escherichia coli A 9632, in combination with Kanamycin A at 8 ug/mL concentration. Put shortly: (§1)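 The value is the minimum inhibitory concentration of kanamycin A, in µg/mL, against the listed strain. Strains are designated by their inactivating enzyme, e.g. aminoglycoside 3'-phosphotransferase II producers.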

Experiment [2] has as its system Pseudomonas aeruginosa. The experiment is described as follows: Minimum inhibitory concentration was measured against Pseudomonas aeruginosa A 20357.
The subject of experiment [3] is Providencia rettgeri. Description: Minimum inhibitory concentration was measured against Proteus rettgeri A 9637.
For experiment [4], the system named is Providencia rettgeri. Description: Minimum inhibitory concentration was measured against Proteus rettgeri A 21615, in combination with Kanamycin A at specified concentration. The method in brief:
as §1

Experiment [5] relates to Providencia rettgeri. Description: Minimum inhibitory concentration was measured against Proteus rettgeri A 9637, in combination with Kanamycin A at specified concentration. The method in brief:
as §1

Experiment [6] concerns Escherichia coli. Description: Minimum inhibitory concentration was measured against Escherichia coli A 20665, in combination with Kanamycin A at specified concentration. The method in brief: as §1
For experiment [7], the system named is Escherichia coli. Description: Minimum inhibitory concentration was measured against Escherichia coli A 9632, in combination with Kanamycin A at specified concentration. Put shortly: as §1
For experiment [8], the system named is Escherichia coli. The experiment is described as follows: Minimum inhibitory concentration was measured against Escherichia coli A 20507.
Experiment [9] concerns Escherichia coli. The experiment is described as follows: Minimum inhibitory concentration was measured against Escherichia coli A 20507, in combination with Kanamycin A at specified concentration. Put shortly: as §1
In experiment [10] the test system is Providencia rettgeri. Description: Minimum inhibitory concentration was measured against Proteus rettgeri A 21615, in combination with Kanamycin A at 8 ug/mL concentration. Put shortly: as §1
Experiment [11] has as its system Escherichia coli. The experiment is described as follows: Minimum inhibitory concentration was measured against Escherichia coli A 20665, in combination with Kanamycin A at 8 ug/mL concentration. Put shortly: as §1
Experiment [12] has as its system Pseudomonas aeruginosa. The experiment is described as follows: Minimum inhibitory concentration was measured against Pseudomonas aeruginosa A 20357, in combination with Kanamycin A at specified concentration. The method in brief: as §1
Experiment [13] deals with Pseudomonas aeruginosa. The experiment is described as follows: Minimum inhibitory concentration was measured against Pseudomonas aeruginosa A 20653.
For experiment [14], the system named is Escherichia coli. Description: Minimum inhibitory concentration was measured against Escherichia coli A 20507, in combination with Kanamycin A at 8 ug/mL concentration. The method in brief:
as §1

For experiment [15], the system named is Pseudomonas aeruginosa. Description: Minimum inhibitory concentration was measured against Pseudomonas aeruginosa A 20653, in combination with Kanamycin A at 8 ug/mL concentration. Put shortly:
as §1

Experiment [16] relates to Escherichia coli. Description: Minimum inhibitory concentration was measured against Escherichia coli A 9632.
The subject of experiment [17] is Pseudomonas aeruginosa. Description: Minimum inhibitory concentration was measured against Pseudomonas aeruginosa A 20357, in combination with Kanamycin A at 8 ug/mL concentration. The method in brief:
as §1

In experiment [18] the test system is Pseudomonas aeruginosa. The experiment is described as follows: Minimum inhibitory concentration was measured against Pseudomonas aeruginosa A 20653 in combination with Kanamycin A at specified concentration. The method in brief:
as §1

Experiment [19] relates to Escherichia coli. Description: Minimum inhibitory concentration was measured against Escherichia coli A 20665.
Experiment [20] relates to Providencia rettgeri. The experiment is described as follows: Minimum inhibitory concentration was measured against Proteus rettgeri A 21615.
Experiment [21] deals with Providencia rettgeri. The experiment is described as follows: Minimum inhibitory concentration was measured against Proteus rettgeri A 9637, in combination with Kanamycin A at 8 ug/mL concentration. The method in brief:
as §1

Experiment [22] relates to Providencia rettgeri. Description: Minimum inhibitory concentration was measured against Proteus rettgeri A 21615, in combination with Kanamycin A at 32 ug/mL concentration. The method in brief: (§2)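 Kanamycin A was serially diluted in Mueller-Hinton broth with each epimino derivative held at a fixed 32 µg/mL (8 µg/mL also run). The value is the minimum inhibitory concentration of kanamycin A in the combination against Bristol-numbered strains, read for lowering of kanamycin A MIC in resistant strains.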

For experiment [23], the system named is Pseudomonas aeruginosa. Description: Minimum inhibitory concentration was measured against Pseudomonas aeruginosa A 20357, in combination with Kanamycin A at 32 ug/mL concentration. The method in brief: as §2
Experiment [24] has as its system Pseudomonas aeruginosa. The experiment is described as follows: Minimum inhibitory concentration was measured against Pseudomonas aeruginosa A 20653 in combination with Kanamycin A at 32 ug/mL concentration. The method in brief:
as §2

For experiment [25], the system named is Escherichia coli. Description: Minimum inhibitory concentration was measured against Escherichia coli A 20665, in combination with Kanamycin A at 32 ug/mL concentration. Put shortly: as §2
Experiment [26] has as its system Escherichia coli. Description: Minimum inhibitory concentration was measured against Escherichia coli A 20507, in combination with Kanamycin A at 32 ug/mL concentration. The method in brief:
as §2

For experiment [27], the system named is Providencia rettgeri. Description: Minimum inhibitory concentration was measured against Proteus rettgeri A 9637, in combination with Kanamycin A at 32 ug/mL concentration. Put shortly: as §2

The MIC is the smallest concentration in the dilution series that meets the test's criterion for growth inhibition. In the case of `NCC1OC(OC2C(N)CC(N)C(OC3OC(CO)C(O)C4NC34)C2O)C(N)C(O)C1O` (stereo unspecified), the MIC in [1] is 1 µg/mL; in experiment [2] it was > 125 µg/mL; in experiment [3], > 125 µg/mL; in experiment [4] it was 63 µg/mL; in experiment [5], 0.5 µg/mL; in experiment [6] it was > 125 µg/mL. In addition, the minimal inhibitory concentration (MIC) was 1 µg/mL in experiment [7]; > 125 µg/mL in [8]; 125 µg/mL in experiment [9]; 63 µg/mL in experiment [10]; > 125 µg/mL in experiment [11]; 4 µg/mL in [12]. The minimum inhibitory concentration (MIC) in experiment [13] is > 125 µg/mL; in experiment [14], 125 µg/mL; in experiment [15] it was > 125 µg/mL; in experiment [16], 63 µg/mL (≈ 135 µM); in experiment [17], 4 µg/mL; in experiment [18] it was > 125 µg/mL. Further, the minimum inhibitory concentration (MIC) in experiment [19] was > 125 µg/mL; in [20] it was > 125 µg/mL; in [21], 0.5 µg/mL.
Take `NCC1OC(OC2C(N)CC(N)C(O)C2O)C2NC2C1O` (stereo unspecified): the MIC is > 125 µg/mL in [8], 32 µg/mL in experiment [9] and 63 µg/mL in experiment [14].
For the molecule `NCC1OC(OC2C(NC(=O)OCc3ccccc3)CC(N)C(O)C2O)C(N)C(O)C1O` (stereo unspecified), the minimum inhibitory concentration (MIC) in [1] is 2 µg/mL; in experiment [2], > 125 µg/mL; in experiment [3] it was > 125 µg/mL; in [22] it was 125 µg/mL; in experiment [23] it was 4 µg/mL; in experiment [24] it was > 125 µg/mL. For the same molecule, the minimum inhibitory concentration (MIC) was > 125 µg/mL in experiment [8]; 125 µg/mL in experiment [10]; > 125 µg/mL in experiment [11]; > 125 µg/mL in experiment [25]; > 125 µg/mL in experiment [13]; 125 µg/mL in experiment [14]. The minimum inhibitory concentration (MIC) in [26] was 125 µg/mL; in [15], > 125 µg/mL; in [16], > 125 µg/mL; in experiment [17] it was 4 µg/mL; in [19], > 125 µg/mL; in experiment [20], > 125 µg/mL. Besides, the minimal inhibitory concentration (MIC) in experiment [27] and in [21] was 1 µg/mL throughout.
As for `NCC1OC(OC2C(NC(=O)OCc3ccccc3)CC(N)C(O)C2O)C2NC2C1O` (stereo unspecified), the minimal inhibitory concentration (MIC) in [2] is > 125 µg/mL; in experiment [3], > 125 µg/mL; in [4], 63 µg/mL; in [6], > 125 µg/mL; in [8] it was > 125 µg/mL; in [9], 63 µg/mL. For the same molecule, the MIC is > 125 µg/mL in experiment [10]; > 125 µg/mL in [11]; > 125 µg/mL in experiment [13]; > 125 µg/mL in experiment [14]; > 125 µg/mL in experiment [15]; 125 µg/mL (≈ 285 µM) in experiment [16]. Besides, the minimal inhibitory concentration (MIC) in experiment [18] is > 125 µg/mL; in [19], 125 µg/mL (≈ 285 µM); in [20], > 125 µg/mL.
In the case of `NCC1OC(OC2C(N)CC(N)C(OC3OC(CO)C(O)C(N)C3O)C2O)C2NC2C1O` (stereo unspecified), the MIC in experiment [1] was 0.25 µg/mL; in experiment [2], 125 µg/mL (≈ 269 µM); in [3], 16 µg/mL (≈ 34.4 µM); in [4] it was 125 µg/mL; in experiment [5] it was 0.5 µg/mL; in [6], > 125 µg/mL. Besides, the MIC is 125 µg/mL (≈ 269 µM) in experiment [8]; 125 µg/mL in experiment [9]; 125 µg/mL in experiment [10]; > 125 µg/mL in experiment [11]; 4 µg/mL in experiment [12]; 125 µg/mL (≈ 269 µM) in experiment [13]. For the same molecule, the MIC in experiment [14] was 125 µg/mL; in [15], > 125 µg/mL; in [16], 8 µg/mL (≈ 17.2 µM); in [17] it was 4 µg/mL; in [18], > 125 µg/mL; in experiment [19], 125 µg/mL (≈ 269 µM). For the same molecule, the figures for the MIC in experiment [20] and in experiment [21] were > 125 µg/mL and 0.5 µg/mL, respectively.
Regarding `NCC1OC(OC2C(NC(=O)OCc3ccccc3)CC(N)C(O)C2OC2O[C@H](CO)[C@@H](O)[C@H]2O)C2NC2C1O` (stereo partly specified), the MIC in experiment [1] was 1 µg/mL; in experiment [2], > 125 µg/mL; in experiment [3] it was > 125 µg/mL; in [4], 125 µg/mL; in [5] it was 0.5 µg/mL; in [6], > 125 µg/mL. In addition, the minimum inhibitory concentration (MIC) in experiment [7] was 1 µg/mL; in experiment [8], > 125 µg/mL; in experiment [9], 63 µg/mL; in [10] it was 125 µg/mL; in experiment [11], > 125 µg/mL; in experiment [12], 4 µg/mL. Besides, the MIC in experiment [13] is > 125 µg/mL; in [14], 125 µg/mL; in experiment [15], > 125 µg/mL; in experiment [16] it was > 125 µg/mL; in experiment [17] it was 4 µg/mL; in [18], > 125 µg/mL. In addition, the results for the MIC in [19], in experiment [20] and in experiment [21] were > 125 µg/mL, > 125 µg/mL and 0.5 µg/mL, respectively.
`NC[C@H]1O[C@H](O[C@H]2[C@H](O)[C@@H](O[C@H]3O[C@H](CO)[C@@H](O)[C@H](N)[C@H]3O)[C@H](N)C[C@@H]2N)[C@H](O)[C@@H](O)[C@@H]1O` [KANAMYCIN]: the MIC was ≤ 0.25 µg/mL in [3]; > 125 µg/mL in experiment [8]; > 125 µg/mL in [13]; 2 µg/mL (≈ 4.13 µM) in experiment [16]; > 125 µg/mL in experiment [19]; 125 µg/mL (≈ 258 µM) in [20].
